Experimental data as given in ChEMBL document CHEMBL5344428, “Discovery, Crystallographic Studies, and Mechanistic Investigations of Novel Phenylalanine Derivatives Bearing a Quinazolin-4-one Scaffold as Potent HIV Capsid Modulators” (J Med Chem, 2023).

How the values were obtained:
[1] = Selectivity ratio of EC50 for antiviral activity against HIV1 IIIB infected in human MT4 cells to EC50 for antiviral activity against HIV2 ROD infected in human MT4 cells; assay type: toxicity, cell-based
How it was run: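 Ratio is EC50 against HIV-1 IIIB divided by EC50 against HIV-2 ROD. Both EC50 values come from MTT-read protection of infected MT-4 cells.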

[2] = Selectivity index, ratio of CC50 for cytotoxicity against human MT4 cells to EC50 for antiviral activity against HIV2 ROD infected in human MT4 cells; assay type: toxicity, cell-based; details: read-out: Ratio CC50/EC50
How it was run: (§1)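 SI is CC50 divided by EC50. CC50 comes from MTT viability of uninfected MT-4 cells. EC50 comes from MTT-read protection of MT-4 cells infected with HIV-1 IIIB or HIV-2 ROD. Each value was run in at least triplicate.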

[3] = Selectivity index, ratio of CC50 for cytotoxicity against human MT4 cells to EC50 for antiviral activity against HIV1 IIIB infected in human MT4 cells; assay type: toxicity, cell-based; details: read-out: Ratio CC50/EC50; how it was run: as §1
[4] = Cytotoxicity against human MT4 cells assessed as reduction in cell viability incubated for 5 days by MTT assay; assay type: toxicity, cell-based; details: MT4 cells, time 5 day
How it was run: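 Uninfected MT-4 cells were exposed to compound, and viability was read by the MTT method. […] Each value was run in at least triplicate and averaged from at least three independent experiments.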

[5] = test system: Human immunodeficiency virus 1; assay: Antiviral activity against HIV1 IIIB infected in human MT4 cells assessed as reduction in virus induced cytopathic effect measured after 5 days by MTT assay; assay type: functional, organism-based; details: Human immunodeficiency virus 1, IIIB, MT4, 120 h
How it was run: (§2)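 MT-4 cells were infected with HIV-1 IIIB or HIV-2 ROD, and cell viability was read by MTT. […] Each value was run in at least triplicate and averaged from at least three independent experiments.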

[6] = test system: Human immunodeficiency virus 2; assay: Antiviral activity against HIV2 ROD infected in human MT4 cells assessed as reduction in virus induced cytopathic effect measured after 5 days by MTT assay; assay type: functional, organism-based; details: Human immunodeficiency virus 2, ROD, MT4, 120 h; how it was run: as §2

| SMILES | Ratio EC50 [1] | selectivity ratio [2] | selectivity ratio [3] | CC50 at 120 h [4] | EC50 [5] | EC50 [6] |
| --- | --- | --- | --- | --- | --- | --- |
| COc1ccc(-n2c([C@H](Cc3ccccc3)NC(=O)CN3CCN(S(=O)(=O)c4ccc(N)cc4)CC3)nc3cc(S(C)(=O)=O)ccc3c2=O)cc1 | 10.97 | > 481 | > 43.7 | > 168 µM | 3.84 µM | 0.35 µM |
| COc1ccc(-n2c(SCCC3OCCCO3)nnc2[C@H](Cc2ccccc2)NC(=O)Cc2c(C)[nH]c3ccccc23)cc1 | 0.25 | 5 | 20 | 32.3 µM | 1.64 µM | 6.65 µM |
| COc1ccc(N(C)C(=O)[C@H](Cc2cc(F)cc(F)c2)NC(=O)CN(Cc2ccc(F)cc2)C(=O)Cc2ccc(B3OC(C)(C)C(C)(C)O3)cc2)cc1 | 0.89 | 5 | 6 | 65.4 µM | 11.7 µM | 13.2 µM |
| COc1ccc(N(C)C(=O)[C@H](Cc2cc(F)cc(F)c2)NC(=O)CN(Cc2ccc(C#N)cc2)C(=O)Cc2c[nH]c3ccc(Br)cc23)cc1 | 0.36 | 6 | 16 | 87.6 µM | 5.61 µM | 15.7 µM |
| COc1ccc(N(C)C(=O)[C@H](Cc2cc(F)cc(F)c2)NC(=O)CN(C(=O)Cc2c(C)[nH]c3ccccc23)C2CC2)cc1 | 0.18 | 6 | 36 | 112 µM | 3.08 µM | 17.3 µM |
| COc1ccc(N(C)C(=O)[C@H](Cc2ccccc2)NC(=O)Cn2ccc(NC(=O)c3cccc(F)c3)cc2=O)cc1 | 2.87 | 9.36 | 3.26 | 61.6 µM | 18.9 µM | 6.59 µM |
| COC(=O)CSc1nnc([C@H](Cc2ccccc2)NC(=O)Cc2c(C)[nH]c3ccccc23)n1-c1ccc(OC)cc1 | 0.46 | 12 | 27 | 82.3 µM | 3.01 µM | 6.59 µM |
| COc1ccc(-n2c([C@H](Cc3cc(F)cc(F)c3)NC(=O)CN3CCN(S(=O)(=O)c4ccc([N+](=O)[O-])cc4)CC3)nc3cc(F)ccc3c2=O)cc1 | 1.4 | > 481 | > 338 | > 167 µM | 0.49 µM | 0.35 µM |
| COc1ccc(-n2c(SCc3ccc(S(N)(=O)=O)cc3)nnc2[C@H](Cc2ccccc2)NC(=O)Cc2c(C)[nH]c3ccccc23)cc1 | 0.72 | > 55 | > 76 | > 187 µM | 2.47 µM | 3.42 µM |
| COc1ccc(-n2c(SCC(N)=O)nnc2[C@H](Cc2ccccc2)NC(=O)Cc2c(C)[nH]c3ccccc23)cc1 | 0.24 | 32 | 135 | 118 µM | 0.88 µM | 3.74 µM |
| COC(=O)CCSc1nnc([C@H](Cc2ccccc2)NC(=O)Cc2c(C)[nH]c3ccccc23)n1-c1ccc(OC)cc1 | 0.59 | > 11 | > 19 | > 214 µM | 11.4 µM | 19.2 µM |
| COc1ccc(-n2c(SCc3ncccn3)nnc2[C@H](Cc2ccccc2)NC(=O)Cc2c(C)[nH]c3ccccc23)cc1 | 0.24 | 14 | 58 | 106 µM | 1.81 µM | 7.43 µM |
| COc1ccc(-n2c([C@H](Cc3ccccc3)NC(=O)CN3CCN(S(=O)(=O)c4ccc([N+](=O)[O-])cc4)CC3)nc3cc(F)ccc3c2=O)cc1 | 3.55 | > 312 | > 88 | > 175 µM | 1.99 µM | 0.56 µM |
